Among the data in ChEMBL document CHEMBL1157264, “Hispidin derivatives from the mushroom Inonotus xeranticus and their antioxidant activity” (J Nat Prod, 2006) are IC50 and Activity values, retold here.

Activity calls are given as the source filed them. The rule behind the calls is not given here.

What all share (assay type): functional
Assay [1] in a line: Antioxidant activity assessed as superoxide radical anion scavenging activity after 30 mins by microplate reader. An outline of the steps:
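Xanthine/xanthine oxidase system: 50 mM potassium phosphate pH 7.8, 1 mM EDTA, 0.04 mM NBT, 0.18 mM xanthine, 250 mU/mL xanthine oxidase plus sample, 30 min at 37 °C in the dark. NBT-formazan read at 560 nm, background from a no-enzyme control subtracted. IC50 derived; BHA reference.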

The nature of assay [2]: Antioxidant activity assessed as ABTS radical scavenging activity after 12 hrs by ELISA. As to conditions: in the assay text read “after 6 mins” for “after 12 hrs”. An outline of the steps:
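ABTS dissolved in water at 7 mM, reacted with 2.45 mM potassium persulfate (final) and left 12 h in the dark at room temperature to form ABTS•+. Radical solution (A734 0.700) added to samples in EtOH, absorbance read after mixing for up to 6 min. IC50 derived; vitamin E reference.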
(In general: In an ELISA, binding on a coated surface is turned into a signal by an enzyme label.)

Assay [3] concerns Radical scavenging activity. The experiment in a line: Antioxidant activity assessed as DPPH radical scavenging activity for 20 mins by ELISA. An outline of the steps:
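Samples in DMSO added to 150 µM DPPH in ethanol, vortexed, incubated 20 min at room temperature, absorbance read at 517 nm. Activity taken from the absorbance difference versus DMSO control; vitamin E and caffeic acid references.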
On the technique in general: DPPH is a stable violet radical that fades when it is reduced.

Usually IC50 stands for the point on the concentration scale where inhibition reaches its midpoint. For `COc1cc(/C=C/c2cc3c(c(=O)o2)/C(=C/c2ccc(O)c(O)c2)C(C)(OC)O3)ccc1O` (stereo not given) [METHYLINOSCAVIN B], the results for the half-inhibitory concentration (IC50) in assay [1] and in assay [2] were 38 µM and 13.1 µM, respectively. The result in assay [3] was inactive.

Take `COC1(CC(C)=O)Oc2cc(/C=C/c3ccc(O)c(O)c3)oc(=O)c2/C1=C/c1ccc(O)c(O)c1` (stereo not given) [PHELLIGRIDIN F]: the IC50 in assay [1] is 40 µM; in assay [2] it was 11.4 µM. Also, the result in assay [3] was inactive.

On to `COc1ccc(O)c(C(C)(C)C)c1.COc1ccc(O)cc1C(C)(C)C` [BUTYLATED HYDROXYANISOLE], for which, in assay [1], the IC50 was determined as 10 µM.

Regarding `COc1cc(/C=C/c2cc3c(c(=O)o2)C2(OC(C)=CC2=O)C(c2ccc(O)c(O)c2)O3)ccc1O` (stereo not given) [METHYLINOSCAVIN A], the figures for the IC50 in assay [1] and in assay [2] were 20 µM and 10.7 µM, respectively. Moreover, in assay [3], the result was inactive.

Turning to `CC1=CC(=O)C2(O1)c1c(cc(/C=C/c3ccc(O)c(O)c3)oc1=O)OC2c1ccc(O)c(O)c1` (stereo not given) [INOSCAVIN A], the 50% inhibitory concentration (IC50) in assay [1] was found to be 78 µM. Also, the outcome in assay [3] was inactive.

For the molecule `COC1(C)Oc2cc(/C=C/c3ccc(O)c(O)c3)oc(=O)c2/C1=C/c1ccc(O)c(O)c1` (stereo not given) [INOSCAVIN B], the IC50 in assay [1] worked out at 95 µM. Besides, the result in assay [3] was inactive.

For VITAMIN E, the IC50 in assay [2] turned out to be 6 µM.
